Source: PubChem BioAssay (Broad Institute)
PGC1a acetyl inh: modulators of PGC1a acetylation; U2OS PGC1a acetylation, AlphaScreen anti-acetyl-lysine; with virally co-expressed GCN5 acetyltransferase; inhibition, % at 15.6 µM; 350,000 compounds, 0.17% hits; AID 651687;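 active means every replicate shows inhibition of at least 40%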;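 further: 0% = neutral control wells and 100% = positive control wells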
Cneo AK release: causes C. neoformans cell lysis; lysis activity, % at 15 µM; AID 651654; 360,000 compounds, 0.2% hits; adenylate kinase release luminescence, 4 h; normalised: neutral wells 0, clomiphene wells 100;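 active means mean lysis activity across replicates of at least 80%, whatever share of replicates individually reach that level; inactive means mean lysis activity below 80%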
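Material – Cryptococcus neoformans yeast cells · Quantity – 5 × 10^6 yeast cells/mL · Buffer or medium – YPD medium · Compound – single dose · Timing – 4 h static compound exposure, 37 °C, read 1 h post-reagent · Signal – adenylate kinase release luminescence · Read-out basis – lysis from increased AK signal · Benchmarks – Clomiphene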
FGF22 binding: shifts melting point of recombinant human FGF22 | 340,000 compounds, 1.5% hits | recombinant FGF22 thermal shift, SYPRO orange fluorescence; percent of sucrose octasulfate shift, DMSO zero | activity (Tm shift, normalised), % at 9.99 µM;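 active means mean Tm shift, scaled 0 neutral to 100 positive control, at about 1.3% or above, every replicate too, limit read from the data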
Target sequence (Q9HCT0 whole entry, looked up): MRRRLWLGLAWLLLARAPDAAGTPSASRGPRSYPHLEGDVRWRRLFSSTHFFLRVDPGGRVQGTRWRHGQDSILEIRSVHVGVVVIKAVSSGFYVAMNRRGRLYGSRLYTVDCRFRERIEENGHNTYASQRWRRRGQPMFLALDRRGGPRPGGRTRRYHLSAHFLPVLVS
rRNA inh HTS: inhibits bacterial ribosomal RNA function over humanized ribosomes | GFP signal change (wild-type ribosome), % (test concentration not listed) | AID 720706 | 350,000 compounds, 1.6% hits | E. coli WT GFP vs humanized-ribosome RFP mutants, fluorescence, 24 h; hits give low values; DMSO median 0, no signal -100;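 active means significant combined selectivity score with lowered wild-type GFP, culture density cut under 30%, mutant RFP and density less affected; inactive means any of these conditions unmet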
Vif imaging: HIV Vif inhibition. HEK293T cells, Vif self-association by quenched fluorescence, imaging, 24 h. inhibition, % at 7.49 µM. 340,000 compounds, 0.35% hits; in the data active means inhibition above about 50%, passing the limit was not always enough
PglD DTNB: blocks C. jejuni PglD acetyltransferase activity; purified PglD enzyme, DTNB colorimetric CoA detection; inhibition, % at 12.5 µM; 360,000 compounds, 0.098% hits; AID 602405; in the data active means inhibition above about 16%, passing the limit was not always enough
* = called active by the depositor; i = inactive; ? = inconclusive; . = no result given. Hits are enriched below; roughly 2.9% of the tested compounds scored in any of these assays.

SMILES	PGC1a acetyl inh	Cneo AK release	FGF22 binding	rRNA inh HTS	Vif imaging	PglD DTNB
CCOC(=O)c1c(C)[nH]c(C)c1C(=O)COC(=O)C1CC(=O)N(CCc2ccccc2)C1 (configuration not stated)	0	-2	0	-6	51*	-1
CCOc1ccccc1N1C(=O)CC(Sc2n[nH]c(-c3ccccc3)n2)C1=O (configuration not stated)	-16	.	44*	4	-13	.
CN(C)S(=O)(=O)c1cccc(C(=O)Nc2ccccc2)c1	7	.	43*	12	-3	.
Cn1c(N)c(C(=O)COC(=O)c2ccc(Cl)nc2)c(=O)n(C)c1=O	.	.	43*	9	-4	.
CCOC(=O)[C@@H]1[C@H]2COc3ccccc3[C@H]2N2C(=O)N(c3ccc(C)cc3)C(=O)[C@]12C	6	0	0	-49	0	2
COc1ccc(-c2cnc3nc(/N=C/N(C)C)nn3c2/N=C/N(C)C)cc1	3	-2	43*	13	-4	-1
C[C@H]1CN([C@@H](C)CO)S(=O)(=O)c2ccc(C3=CCCCC3)cc2O[C@H]1CN(C)C(=O)c1ccncc1	4	56	0	0	.	6
Cc1cccc2nc(CSc3ccccc3N)cn12	1	.	.	.	6	.
CCCC#Cc1ccc2c(c1)[C@H]1[C@H](CCN1C(=O)C1CCCCC1)[C@@H](CO)N2	.	.	.	-4	.	.
CN(C(=O)CSc1nc2ccccc2s1)c1c(N)n(Cc2ccccc2)c(=O)[nH]c1=O	-21	.	43*	3	-6	.
Cc1noc(C)c1NC(=O)Nc1ccc2c(c1)CC(=O)N([C@H](C)CO)C[C@H](C)[C@@H](CN(C)C(=O)Nc1c(C)noc1C)O2	-2	-2	0	4	.	-3
CC(C)(CO)NCc1ccc(Br)cc1	.	.	43*	19	3	.
COc1ccc([Si](C)(C)[C@@H]2[C@@H](CCO)O[C@]3(C(=O)N4c5c(cc(OC)cc53)C(C)=CC4(C)C)[C@H]2C)cc1	-9	-9	0	.	.	0
CC1CCC(NC(=O)C2CCN(S(=O)(=O)c3ccc4nc5c(c(C(=O)O)c4c3)CC(C)CC5)CC2)CC1 (configuration not stated)	7	-2	43*	24	-3	-6
O=C(NCC[C@@H]1CC[C@@H](NC(=O)C2CCOCC2)[C@H](CO)O1)c1ccc(F)cc1	-2	-1	1	3	.	8
O=C(c1ccccc1)N1CC(=O)N2[C@H](CO)[C@@H](c3ccc(C#CCC4CCCC4)cc3)[C@H]2C1	-15	.	.	-20	.	.
C[C@@H]1CN([C@@H](C)CO)C(=O)c2cc(-c3ccc(F)cc3)cnc2O[C@@H]1CN(C)C(=O)c1ccccc1F	-1	8	0	3	.	-1
Cc1nc2ccccc2c(=O)n1NC(=O)c1ccc([N+](=O)[O-])cc1	-3	.	43*	7	-5	.
CCOc1[nH]n(-c2ccccc2)c(=O)c1C=NCC(=O)OC	.	2	43*	5	-15	2
COc1ccc(NC(=O)Nc2ccc3c(c2)C(=O)N([C@H](C)CO)C[C@H](C)[C@@H](CN(C)S(=O)(=O)c2cn(C)cn2)OCCCC[C@H](C)O3)cc1	4	2	1.4*	-1	.	0
Cn1c(-c2ccccn2)[n+](C)c2ccccc21	.	0	43*	13	?	0
COc1ccc(NC(=O)C2(C)Cc3c(-c4cccc(NC(C)=O)c4)ccnc3O2)cn1 (configuration not stated)	-58	2	0	-3	58*	-1
CCOC(=O)C1CCCN(Cc2ccc(OC)cc2OC)C1 (configuration not stated)	4	4	.	.	55*	0
O=C(Nc1cccc(Cl)c1)N[C@H]1CC[C@@H](CCn2cc(Cc3ccccc3)nn2)O[C@H]1CO	9	-13	0	-21	.	-9
O=C(Cc1ccc([N+](=O)[O-])cc1)Nc1ccc2c(c1)OCO2	.	.	0	11	-3	.
SMILES	PGC1a acetyl inh	Cneo AK release	FGF22 binding	rRNA inh HTS	Vif imaging	PglD DTNB
CCCCCCCCN1N=N[C@H]2[C@H]1[C@@H]1C[C@H]2N(C(=O)OC(C)(C)C)O1	-7	4	0	-32*	-4	3
O=S(=O)(c1ccccc1)c1nc(-c2ccccc2)oc1N1CCOCC1	.	.	43*	4	-6	.
CC(C)NC(=O)Nc1ccc2c(c1)C(=O)N([C@H](C)CO)C[C@H](C)[C@@H](CN(C)C(=O)NC(C)C)OCCCC[C@H](C)O2	.	113*	0	4	.	0
CC(C)NC(=O)N(C)C[C@H]1OCCCC[C@H](C)Oc2ccc(NC(=O)c3ccccc3)cc2C(=O)N([C@@H](C)CO)C[C@@H]1C	-1	95*	0	-1	.	4
COc1ccccc1CNC(=O)C[C@@H]1CC[C@H]2[C@@H](COC[C@@H](O)CN2C(=O)Nc2ccccc2)O1	0	0	0	0	.	0
O=C(NCc1ccco1)c1nc2ccccc2s1	-1	-7	.	.	-6	-3
CC(=O)c1ccc(NC(=O)C(C)N(C)CC(=O)Nc2ccc(N3CCOCC3)cc2)cc1 (configuration not stated)	7	0	0	-8	-5	6
COc1cccc(OCc2nnc(-c3cccs3)o2)c1	-4	2	43*	2	-7	1
COc1ccc(C(=O)NC(C(=O)NCC(=O)Nc2c(C)cccc2C)C(C)C)cc1 (configuration not stated)	0	.	44*	-2	2	.
C[C@@H]1CN([C@@H](C)CO)S(=O)(=O)c2ccc(/C=C/c3ccccc3)cc2O[C@H]1CN(C)C(=O)Nc1ccc(F)cc1	-2	-7	1.6*	-1	.	-4
Cc1ccccc1C(=O)NNC(=O)Cc1cccc2ccccc12	-16	-4	0	-41*	3	1
CN(C)CCCN(Cc1cc2cc3c(cc2[nH]c1=O)OCO3)C(=S)Nc1ccccc1	3	.	43*	8	-5	.
C[C@@H]1CCCCO[C@H](CN(C)Cc2ccc(C(=O)O)cc2)[C@H](C)CN([C@@H](C)CO)C(=O)c2cc(NS(=O)(=O)c3cn(C)cn3)ccc2O1	5	1	1.3*	3	.	-3
CC(=O)c1c(C)[n+]([O-])c2ccc3c(non3O)c12	.	.	0	-15	4	.
O=C(c1cccnc1)N1C[C@H]2[C@@H](c3ccccc31)[C@H](CO)N2Cc1ccc2c(c1)OCO2	-4	46	0	5	.	-5
NC(=O)C1CCN(C(=O)c2cc3c(s2)CCCC3)CC1	10	3	43*	1	1	3
Nc1nn2cc(-c3ccccc3)nc2c2ccccc12	.	.	1	-41*	-7	.
O=[N+]([O-])c1ccccc1S(=O)(=O)Oc1ccc(/C=N/n2cnnc2)cc1	.	.	.	.	-10	.
CCc1nnc(NC(=O)CSc2nnc(-c3ccccc3O)o2)s1	19	-4	0	-26*	-10	3
C[C@@H]1CCCCO[C@@H](CN(C)C(=O)c2ccccc2)[C@@H](C)CN([C@@H](C)CO)C(=O)c2cc(NC(=O)Nc3ccccc3)ccc2O1	3	0	-1	1	.	1
COc1ccc(NC(=O)N(C)C[C@H]2Oc3c(cccc3N(C)C)C(=O)N([C@@H](C)CO)C[C@@H]2C)cc1	-10	-8	-1	-1	.	0
Cn1c(Cl)c(/C=N/OC(=O)C(C)(C)C)c2ccccc21	-11	.	0	9	3	.
CCCNC(=O)N1C[C@@H](C)[C@H](OC)CN(C)C(=O)c2ccc(NC(=O)CCC)cc2OC[C@@H]1C	-2	-4	0	3	.	-2
O=C(CCCNC(=O)c1ccc(Cl)cc1)Nc1ncccc1O	-24	1	0	-8	1	-3
